Test system: HEK293
Assay: Antiproliferative activity against human HEK293 cells after 48 hrs by MTT assay
Type: cell-based
Conditions: HEK293, 48 h; call rule not given here
Method in brief: (§1)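 MTT assay: cells seeded at 1 × 10^4 per well in DMEM with 10% FBS, left 24 h at 37 °C in CO2; compounds diluted in medium added alongside vehicle control for 48 h; MTT (5 mg/mL) added for 4 h, formazan dissolved in DMSO, absorbance read at 540 nm; IC50 in µM.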

SMILES	IC50 [µM]
CC(=O)Oc1ccc([C@@H]2Oc3ccccc3[C@H](c3ccc(O)cc3)[C@H]2c2ccccc2)cc1	> 100
CC(=O)Oc1ccc([C@@H]2Oc3ccccc3[C@H](c3ccc(OCCCN(C)C)cc3)[C@H]2c2ccccc2)cc1	14
Oc1ccc([C@@H]2Oc3ccccc3[C@H](c3ccc(OCCN4CCCC4)cc3)[C@H]2c2ccccc2)cc1	36.3
CCN(CC)CCOc1ccc([C@H]2c3ccccc3O[C@@H](c3ccc(OC(C)=O)cc3)[C@@H]2c2ccccc2)cc1	16.1
O=C1c2ccccc2O[C@@H](c2ccc(OCCN3CCCC3)cc2)[C@@H]1c1ccccc1	34
Oc1ccc([C@@H]2Oc3ccccc3[C@H](c3ccc(OCCN4CCCCC4)cc3)[C@H]2c2ccccc2)cc1	38.3
Oc1ccc([C@H]2c3ccccc3O[C@@H](c3ccc(O)cc3)[C@@H]2c2ccccc2)cc1	> 500
CC(=O)Oc1ccc([C@@H]2Oc3ccccc3[C@H](c3ccc(OCCN4CCCCC4)cc3)[C@H]2c2ccccc2)cc1	29.8
CC(=O)Oc1ccc([C@@H]2Oc3ccccc3[C@H](c3ccc(OCCN4CCCCCC4)cc3)[C@H]2c2ccccc2)cc1	88.6
CC(C)N(CCOc1ccc([C@H]2c3ccccc3O[C@@H](c3ccc(O)cc3)[C@@H]2c2ccccc2)cc1)C(C)C	20.5

Test system: Rattus norvegicus
Assay: Estrogenic antagonistic activity in bilaterally ovariectomized Sprague-Dawley rat assessed as inhibition of ethynylesterol-induced uterine weight at 10 mg/kg, po once daily for 3 days measured on day 31 of age
Type: functional
Conditions: not given
Method in brief: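 Antagonism read as uterine fresh weight in rats given compound orally at 10 mg/kg/day alongside 17α-ethynylestradiol (0.02 mg/kg/day); inhibition expressed relative to the ethynylestradiol-only group; means ± SEM, at least six animals per group.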

SMILES	inhibition in vivo at 10 mg/kg [%]
CC(=O)Oc1ccc([C@@H]2Oc3ccccc3[C@H](c3ccc(O)cc3)[C@H]2c2ccccc2)cc1	4.2
CC(=O)Oc1ccc([C@@H]2Oc3ccccc3[C@H](c3ccc(OCCCN(C)C)cc3)[C@H]2c2ccccc2)cc1	58.4
CC(=O)Oc1ccc([C@@H]2Oc3ccccc3[C@H](c3ccc(OCCN(C(C)C)C(C)C)cc3)[C@H]2c2ccccc2)cc1	73.9
Oc1ccc([C@@H]2Oc3ccccc3[C@H](c3ccc(OCCN4CCCC4)cc3)[C@H]2c2ccccc2)cc1	69.2
CCN(CC)CCOc1ccc([C@H]2c3ccccc3O[C@@H](c3ccc(OC(C)=O)cc3)[C@@H]2c2ccccc2)cc1	59.3
O=C1c2ccccc2O[C@@H](c2ccc(OCCN3CCCC3)cc2)[C@@H]1c1ccccc1	45.4
Oc1ccc([C@@H]2Oc3ccccc3[C@H](c3ccc(OCCN4CCCCC4)cc3)[C@H]2c2ccccc2)cc1	51.5
OC1c2ccccc2O[C@@H](c2ccc(OCCN3CCCC3)cc2)[C@@H]1c1ccccc1 (some centres undefined)	29
Oc1ccc([C@H]2c3ccccc3O[C@@H](c3ccc(O)cc3)[C@@H]2c2ccccc2)cc1	21.2
CC(=O)Oc1ccc([C@@H]2Oc3ccccc3[C@H](c3ccc(OCCN4CCCCC4)cc3)[C@H]2c2ccccc2)cc1	51.4
CC(=O)Oc1ccc([C@@H]2Oc3ccccc3[C@H](c3ccc(OCCN4CCCCCC4)cc3)[C@H]2c2ccccc2)cc1	30.6
CC(C)N(CCOc1ccc([C@H]2c3ccccc3O[C@@H](c3ccc(O)cc3)[C@@H]2c2ccccc2)cc1)C(C)C	69
COc1ccc2c(c1)OC(C)(C)C(c1ccccc1)C2c1ccc(OCCN2CCCC2)cc1 (centres undefined) [ORMELOXIFENE]	77.9
CC/C(=C(\c1ccccc1)c1ccc(OCCN(C)C)cc1)c1ccccc1 [TAMOXIFEN]	27.4

Test system: MDA-MB-231
Assay: Antiproliferative activity against human MDA-MB-231 cells after 48 hrs by MTT assay
Type: functional, cell-based
Conditions: Homo sapiens, MDA-MB-231, 48 h; read-out: IC50
Method in brief: as §1

SMILES	IC50 [µM]
CC(=O)Oc1ccc([C@@H]2Oc3ccccc3[C@H](c3ccc(OCCCN(C)C)cc3)[C@H]2c2ccccc2)cc1	5.61
Oc1ccc([C@@H]2Oc3ccccc3[C@H](c3ccc(OCCN4CCCC4)cc3)[C@H]2c2ccccc2)cc1	17.8
Oc1ccc([C@@H]2Oc3ccccc3[C@H](c3ccc(OCCN4CCCCC4)cc3)[C@H]2c2ccccc2)cc1	8.65
CC(=O)Oc1ccc([C@@H]2Oc3ccccc3[C@H](c3ccc(OCCN4CCCCC4)cc3)[C@H]2c2ccccc2)cc1	14
CC(C)N(CCOc1ccc([C@H]2c3ccccc3O[C@@H](c3ccc(O)cc3)[C@@H]2c2ccccc2)cc1)C(C)C	7.48
CC/C(=C(\c1ccccc1)c1ccc(OCCN(C)C)cc1)c1ccccc1 [TAMOXIFEN]	9.86

Same assay, conditions: mda-mb-231

SMILES	IC50
CC(=O)Oc1ccc([C@@H]2Oc3ccccc3[C@H](c3ccc(O)cc3)[C@H]2c2ccccc2)cc1	Not Active
CC(=O)Oc1ccc([C@@H]2Oc3ccccc3[C@H](c3ccc(OCCN(C(C)C)C(C)C)cc3)[C@H]2c2ccccc2)cc1	Not Active
CCN(CC)CCOc1ccc([C@H]2c3ccccc3O[C@@H](c3ccc(OC(C)=O)cc3)[C@@H]2c2ccccc2)cc1	Not Active
O=C1c2ccccc2O[C@@H](c2ccc(OCCN3CCCC3)cc2)[C@@H]1c1ccccc1	Not Active
OC1c2ccccc2O[C@@H](c2ccc(OCCN3CCCC3)cc2)[C@@H]1c1ccccc1 (some centres undefined)	Not Active
Oc1ccc([C@H]2c3ccccc3O[C@@H](c3ccc(O)cc3)[C@@H]2c2ccccc2)cc1	Not Active
CC(=O)Oc1ccc([C@@H]2Oc3ccccc3[C@H](c3ccc(OCCN4CCCCCC4)cc3)[C@H]2c2ccccc2)cc1	Not Active

Test system: Rattus norvegicus
Assay: Estrogenic agonistic activity in bilaterally ovariectomized Sprague-Dawley rat assessed as uterine weight gain at 10 mg/kg, po once daily for three days measured on day 31 of age
Type: functional
Conditions: not given
Method in brief: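 Immature rats dosed orally once daily for three consecutive days; vehicle-only group as control. Autopsy 24 h after last dose on day 31 of age: vaginal smear taken, uterus excised, blotted and weighed fresh. Vaginal opening, vaginal epithelial cornification and uterine weight increase scored; gain expressed as percent of vehicle control; means ± SEM, at least six per group.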

SMILES	Activity [%]
CC(=O)Oc1ccc([C@@H]2Oc3ccccc3[C@H](c3ccc(O)cc3)[C@H]2c2ccccc2)cc1	105.18
CC(=O)Oc1ccc([C@@H]2Oc3ccccc3[C@H](c3ccc(OCCCN(C)C)cc3)[C@H]2c2ccccc2)cc1	117.2
CC(=O)Oc1ccc([C@@H]2Oc3ccccc3[C@H](c3ccc(OCCN(C(C)C)C(C)C)cc3)[C@H]2c2ccccc2)cc1	146.6
Oc1ccc([C@@H]2Oc3ccccc3[C@H](c3ccc(OCCN4CCCC4)cc3)[C@H]2c2ccccc2)cc1	11.25
CCN(CC)CCOc1ccc([C@H]2c3ccccc3O[C@@H](c3ccc(OC(C)=O)cc3)[C@@H]2c2ccccc2)cc1	41.2
O=C1c2ccccc2O[C@@H](c2ccc(OCCN3CCCC3)cc2)[C@@H]1c1ccccc1	13.17
Oc1ccc([C@@H]2Oc3ccccc3[C@H](c3ccc(OCCN4CCCCC4)cc3)[C@H]2c2ccccc2)cc1	28.2
OC1c2ccccc2O[C@@H](c2ccc(OCCN3CCCC3)cc2)[C@@H]1c1ccccc1 (some centres undefined)	124.5
Oc1ccc([C@H]2c3ccccc3O[C@@H](c3ccc(O)cc3)[C@@H]2c2ccccc2)cc1	142.9
CC(=O)Oc1ccc([C@@H]2Oc3ccccc3[C@H](c3ccc(OCCN4CCCCC4)cc3)[C@H]2c2ccccc2)cc1	171.4
CC(=O)Oc1ccc([C@@H]2Oc3ccccc3[C@H](c3ccc(OCCN4CCCCCC4)cc3)[C@H]2c2ccccc2)cc1	108.3
CC(C)N(CCOc1ccc([C@H]2c3ccccc3O[C@@H](c3ccc(O)cc3)[C@@H]2c2ccccc2)cc1)C(C)C	225
COc1ccc2c(c1)OC(C)(C)C(c1ccccc1)C2c1ccc(OCCN2CCCC2)cc1 (centres undefined) [ORMELOXIFENE]	164.3
CC/C(=C(\c1ccccc1)c1ccc(OCCN(C)C)cc1)c1ccccc1 [TAMOXIFEN]	208.8

Test system: MCF7
Assay: Antiproliferative activity against human MCF7 cells after 48 hrs by MTT assay
Type: functional, cell-based
Conditions: Homo sapiens, MCF7, 48 h; read-out: IC50
Method in brief: as §1

SMILES	IC50 [µM]
CC(=O)Oc1ccc([C@@H]2Oc3ccccc3[C@H](c3ccc(OCCCN(C)C)cc3)[C@H]2c2ccccc2)cc1	11
Oc1ccc([C@@H]2Oc3ccccc3[C@H](c3ccc(OCCN4CCCC4)cc3)[C@H]2c2ccccc2)cc1	18.4
CCN(CC)CCOc1ccc([C@H]2c3ccccc3O[C@@H](c3ccc(OC(C)=O)cc3)[C@@H]2c2ccccc2)cc1	11.7
Oc1ccc([C@@H]2Oc3ccccc3[C@H](c3ccc(OCCN4CCCCC4)cc3)[C@H]2c2ccccc2)cc1	7.79
CC(=O)Oc1ccc([C@@H]2Oc3ccccc3[C@H](c3ccc(OCCN4CCCCC4)cc3)[C@H]2c2ccccc2)cc1	16.8
CC(C)N(CCOc1ccc([C@H]2c3ccccc3O[C@@H](c3ccc(O)cc3)[C@@H]2c2ccccc2)cc1)C(C)C	6.97
CC/C(=C(\c1ccccc1)c1ccc(OCCN(C)C)cc1)c1ccccc1 [TAMOXIFEN]	7.65

Same assay, conditions: mcf7

SMILES	IC50
CC(=O)Oc1ccc([C@@H]2Oc3ccccc3[C@H](c3ccc(O)cc3)[C@H]2c2ccccc2)cc1	Not Active
CC(=O)Oc1ccc([C@@H]2Oc3ccccc3[C@H](c3ccc(OCCN(C(C)C)C(C)C)cc3)[C@H]2c2ccccc2)cc1	Not Active
O=C1c2ccccc2O[C@@H](c2ccc(OCCN3CCCC3)cc2)[C@@H]1c1ccccc1	Not Active
OC1c2ccccc2O[C@@H](c2ccc(OCCN3CCCC3)cc2)[C@@H]1c1ccccc1 (some centres undefined)	Not Active
Oc1ccc([C@H]2c3ccccc3O[C@@H](c3ccc(O)cc3)[C@@H]2c2ccccc2)cc1	Not Active
CC(=O)Oc1ccc([C@@H]2Oc3ccccc3[C@H](c3ccc(OCCN4CCCCCC4)cc3)[C@H]2c2ccccc2)cc1	Not Active

Source: ChEMBL document CHEMBL1152595, “Synthesis and biological evaluation of 2,3,4-triarylbenzopyran derivatives as SERM and therapeutic agent for breast cancer” (Bioorg Med Chem, 2009)
